Assays:
Multiple ascending dose = assay type: in vivo, human; conditions: for Accumulation in plasma exposure (AUC): approximate
Procedure, shortened: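 Healthy subjects were randomized to test compound or placebo by oral immediate-release capsule in the fasted state. In Cohorts 1–2 (2:1), 50 µg QD escalated to 100, 200, 300 and 400 µg every sixth day if tolerated. In Cohort 3 (4:1), 10 µg BID escalated to 20, 30, 40, 50 and 70 µg. K₂EDTA blood was drawn pre-dose and 0.25–24 h post-dose.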

[1] = tested on: prostacyclin (IP) receptor; conditions: cited from earlier work
plasma protein = conditions: animals and humans; cited from earlier work
[2] = tested on: rat monocrotaline model of PAH; conditions: oral; cited from earlier work
[3] = 10 µg BID, steady state, n = 20, mean (SD)
[4] = 30 µg QD, steady state, n = 3, mean (SD)
[5] = 40 µg BID, steady state, n = 9, mean (SD)
[6] = 50 µg BID, steady state, n = 6, mean (SD)
[7] = 50 µg QD, steady state, n = 16, mean (SD)
[8] = 100 µg QD, steady state, n = 7, mean (SD)
[9] = 300 µg QD, steady state, single subject
[10] = 400 µg QD, near steady-state (Day 21, first day at this dose), single subject

SMILES: O=C(O)COC[C@H]1CC[C@H](COC(=O)N(c2ccccc2)c2ccc(Cl)cc2)CC1 [ralinepag]
- Mean steady-state accumulation of total plasma exposure (AUC) (Multiple ascending dose; 10 µg BID): 2.64 fold
- Accumulation ratio Rac(Cmax) (Multiple ascending dose; [3]): 2.07 (0.40)
- PTR (peak-to-trough plasma concentration ratio) (Multiple ascending dose; [3]): 2.04 (0.32)
- PTR (peak-to-trough plasma concentration ratio) (Multiple ascending dose; 20 µg BID, steady state, n = 20, mean (SD)): 1.97 (0.26)
- PTR (peak-to-trough plasma concentration ratio) (Multiple ascending dose; 30 µg BID, steady state, n = 10, mean (SD)): 1.95 (0.22)
- Ctrough,ss (Multiple ascending dose; [4]): 0.72 (0.20) ng/mL
- PTR (peak-to-trough plasma concentration ratio) (Multiple ascending dose; [4]): 3.34 (1.20)
- Ctrough,ss (Multiple ascending dose; [5]): 1.51 (0.57) ng/mL
- PTR (peak-to-trough plasma concentration ratio) (Multiple ascending dose; [5]): 2.28 (0.40)
- Ctrough,ss (Multiple ascending dose; [6]): 2.32 (0.78) ng/mL
- PTR (peak-to-trough plasma concentration ratio) (Multiple ascending dose; [6]): 2.00 (0.43)
- Mean EHL (Multiple ascending dose; 50 µg QD): 18.4 h
- Mean steady-state accumulation of total plasma exposure (AUC) (Multiple ascending dose; 50 µg QD): 1.69 fold
- Accumulation ratio Rac(AUC) (Multiple ascending dose; [7]): 1.69 (0.24)
- Accumulation ratio Rac(Cmax) (Multiple ascending dose; [7]): 1.54 (0.31)
- Ctrough,ss (Multiple ascending dose; [7]): 0.76 (0.37) ng/mL
- PTR (peak-to-trough plasma concentration ratio) (Multiple ascending dose; [7]): 4.33 (2.12)
- PTR (peak-to-trough plasma concentration ratio) (Multiple ascending dose; 70 µg BID, steady state, single subject): 2.36
- Ctrough,ss (Multiple ascending dose; [8]): 1.39 (0.68) ng/mL
- PTR (peak-to-trough plasma concentration ratio) (Multiple ascending dose; [8]): 4.49 (2.66)
- Ctrough,ss (Multiple ascending dose; [9]): 5.14 ng/mL
- PTR (peak-to-trough plasma concentration ratio) (Multiple ascending dose; [9]): 3.42
- Ctrough,ss (Multiple ascending dose; [10]): 6.13 ng/mL
- PTR (peak-to-trough plasma concentration ratio) (Multiple ascending dose; [10]): 3.70
- Dose proportionality of Cmax,ss, Ctrough,ss and AUC0–τ,ss (Multiple ascending dose; 10–50 µg BID dose range): approximately dose proportional
- Dose proportionality of Cmax,ss, Ctrough,ss and AUC0–τ,ss (Multiple ascending dose; 50–300 µg QD dose range): approximately dose-proportional
- Accumulation in plasma exposure (AUC) (Multiple ascending dose; BID (Q12 hours) dosing): ~2.6 fold
- Steady-state peak-to-trough ratio, range across doses (Multiple ascending dose; BID dosing, Cohort 3): 1.95–2.36
- Accumulation in plasma exposure (AUC) (Multiple ascending dose; QD (Q24 hours) dosing): ~1.7 fold
- Steady-state peak-to-trough ratio, range across doses (Multiple ascending dose; QD dosing, Cohorts 1 and 2 combined): 3.34–4.49
- Half-life (Multiple ascending dose; both, human, plasma, oral): 17.5 to 18.4 h
- AUC (Multiple ascending dose; human, plasma, oral, 10 ug, AUC0–τ, 10 µg BID, Study Day 1 (non-steady-state), τ 12 h, n = 20, mean (SD)): 2.51 ng·h/mL
- AUC (Multiple ascending dose; human, plasma, oral, 10 ug, AUC0–τ,ss, 10 µg BID, steady state, τ 12 h, n = 20, mean (SD)): 6.68 ng·h/mL
- Cmax (Multiple ascending dose; human, plasma, oral, 10 ug, Cmax, 10 µg BID, Study Day 1 (non-steady-state), n = 20, mean (SD)): 0.412 ng/mL
- Cmax (Multiple ascending dose; human, plasma, oral, 10 ug, Cmax,ss, 10 µg BID, steady state, n = 20, mean (SD)): 0.86 ng/mL
- Tmax (Multiple ascending dose; human, plasma, oral, 10 ug, Tmax, 10 µg BID, Study Day 1 (non-steady-state), n = 20, median (min–max)): 1 h
- Tmax (Multiple ascending dose; human, plasma, oral, 10 ug, Tmax,ss, 10 µg BID, steady state, n = 20, median (min–max)): 1 h
- Cmax (Multiple ascending dose; human, plasma, oral, 20 ug, Cmax,ss, 20 µg BID, steady state, n = 20, mean (SD)): 1.8 ng/mL
- AUC (Multiple ascending dose; human, plasma, oral, 30 ug, AUC0-τ,ss, 30 µg QD, steady state, τ 24 h, n = 3, mean (SD)): 24.8 ng·h/mL
- Cmax (Multiple ascending dose; human, plasma, oral, 30 ug, Cmax,ss, 30 µg BID, steady state, n = 10, mean (SD)): 2.12 ng/mL
- Cmax (Multiple ascending dose; human, plasma, oral, 30 ug, Cmax,ss, 30 µg QD, steady state, n = 3, mean (SD)): 2.29 ng/mL
- Tmax (Multiple ascending dose; human, plasma, oral, 30 ug, Tmax,ss, 30 µg QD, steady state, n = 3, median (min – max)): 1 h
- Cmax (Multiple ascending dose; human, plasma, oral, 40 ug, Cmax,ss, 40 µg BID, steady state, n = 9, mean (SD)): 3.31 ng/mL
- AUC (Multiple ascending dose; human, plasma, oral, 50 ug, AUC0-τ, 50 µg QD, Study Day 1 (non-steady-state), τ 24 h, n = 20, mean (SD)): 15.9 ng·h/mL
- AUC (Multiple ascending dose; human, plasma, oral, 50 ug, AUC0-τ,ss, 50 µg QD, steady state, τ 24 h, n = 16, mean (SD)): 26.2 ng·h/mL
- AUC (Multiple ascending dose; human, plasma, oral, 50 ug, AUC0–τ,ss, 50 µg BID, steady state, τ 12 h, n = 6, mean (SD)): 36 ng·h/mL
- Cmax (Multiple ascending dose; human, plasma, oral, 50 ug, Cmax, 50 µg QD, Study Day 1 (non-steady-state), n = 20, mean (SD)): 1.88 ng/mL
- Cmax (Multiple ascending dose; human, plasma, oral, 50 ug, Cmax,ss, 50 µg BID, steady state, n = 6, mean (SD)): 4.43 ng/mL
- Cmax (Multiple ascending dose; human, plasma, oral, 50 ug, Cmax,ss, 50 µg QD, steady state, n = 16, mean (SD)): 2.74 ng/mL
- Tmax (Multiple ascending dose; human, plasma, oral, 50 ug, Tmax, 50 µg QD, Study Day 1 (non-steady-state), n = 20, median (min – max)): 2 h
- Tmax (Multiple ascending dose; human, plasma, oral, 50 ug, Tmax,ss, 50 µg BID, steady state, n = 6, median (min–max)): 1.25 h
- Tmax (Multiple ascending dose; human, plasma, oral, 50 ug, Tmax,ss, 50 µg QD, steady state, n = 16, median (min – max)): 1.25 h
- AUC (Multiple ascending dose; human, plasma, oral, 70 ug, AUC0–τ,ss, 70 µg BID, steady state, τ 12 h, single subject): 25.2 ng·h/mL
- Cmax (Multiple ascending dose; human, plasma, oral, 70 ug, Cmax,ss, 70 µg BID, steady state, single subject): 4.22 ng/mL
- Tmax (Multiple ascending dose; human, plasma, oral, 70 ug, Tmax,ss, 70 µg BID, steady state, single subject): 1.5 h
- AUC (Multiple ascending dose; human, plasma, oral, 100 ug, AUC0-τ,ss, 100 µg QD, steady state, τ 24 h, n = 7, mean (SD)): 48.6 ng·h/mL
- Cmax (Multiple ascending dose; human, plasma, oral, 100 ug, Cmax,ss, 100 µg QD, steady state, n = 7, mean (SD)): 5.15 ng/mL
- Tmax (Multiple ascending dose; human, plasma, oral, 100 ug, Tmax,ss, 100 µg QD, steady state, n = 7, median (min – max)): 1.5 h
- AUC (Multiple ascending dose; human, plasma, oral, 300 ug, AUC0-τ,ss, 300 µg QD, steady state, τ 24 h, single subject): 181 ng·h/mL
- Cmax (Multiple ascending dose; human, plasma, oral, 300 ug, Cmax,ss, 300 µg QD, steady state, single subject): 17.6 ng/mL
- Tmax (Multiple ascending dose; human, plasma, oral, 300 ug, Tmax,ss, 300 µg QD, steady state, single subject): 4 h
- Maximal cAMP stimulation (efficacy percentage relative to iloprost) [1]: 67%
- Type of IP receptor agonism [1]: strong partial agonist
- Functional potency relative to ACT-333679 ([1]; greater potency than selexipag active metabolite): 6–8 fold
- Plasma protein binding (plasma protein): ~99%
- Efficacy in rat monocrotaline model of PAH [2]: dose-dependent oral efficacy

Reference: paper PMC7238799 (Pulmonary Circulation, 2020)
